Test results from ChEMBL document CHEMBL4689842, “EUbOPEN Chemogenomics Library wave 1” (2021).
Values joined by “and” are separate entries in the source; they are usually repeats but may differ in a detail not shown here. Equal values may be shown once.

Tested on: HEK-293T
Assay: Multiplex assay against HEK293T;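 as to Population Tubulin-Different-Phenotype (%): share of the cells with healthy nuclei that show this phenotype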
Type: toxicity, cell-based
Conditions: human
Summary of the method: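 Live cells were stained at seeding with Hoechst33342, BioTracker Green Microtubule Cytoskeleton Dye, MitoTracker Red and Annexin V Alexa Fluor 680. Following compound addition, they were imaged on a CQ1 microscope at 37°C and 5% CO2 and gated by CellPathfinder machine learning into Hoechst high-intensity objects or normal cells, with normal cells split into healthy, pyknosed or fragmented nuclei and pyknosed cells into mitotic or apoptotic. Tubulin, mitochondrial-mass and membrane-permeability phenotypes are per cents of healthy-nucleus cells.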

[1] = 12 h, 1 µM, compound concentration 1 uM, replicate 1
[2] = 12 h, 1 µM, compound concentration 1 uM, replicate 2
[3] = 12 h, 10 µM, compound concentration 10 uM, replicate 1
[4] = 12 h, 10 µM, compound concentration 10 uM, replicate 2
[5] = 24 h, 1 µM, compound concentration 1 uM, replicate 1
[6] = 24 h, 1 µM, compound concentration 1 uM, replicate 2
[7] = 24 h, 10 µM, compound concentration 10 uM, replicate 1
[8] = 24 h, 10 µM, compound concentration 10 uM, replicate 2
[9] = 48 h, 10 µM, compound concentration 10 uM, replicate 1
[10] = 48 h, 10 µM, compound concentration 10 uM, replicate 2

NC(=O)Nc1cc(-c2cccc(F)c2)sc1C(=O)N[C@H]1CCCNC1 [AZD-7762]
Population Fragmented Nuclei (%) [1]: 18% | Population Healthy Nuclei (%) [1]: 54% | Population Hoechst High Intensity Objects (%) [1]: 13% | Population Mitochondria Different-Phenotype (%) [1]: 5% | Population Normal (%) [1]: 86% | Population Pyknosed Nuclei (%) [1]: 26% | Population Tubulin-Different-Phenotype (%) [1]: 3% | Total Cell Count [1]: 661 | Population Apoptotic (%) [2]: 18% | Population Fragmented Nuclei (%) [2]: 6% | Population Healthy Nuclei (%) [2]: 73% | Population Hoechst High Intensity Objects (%) [2]: 5% | Population Membrane Permeable-Phenotype (%) [2]: 5% | Population Mitochondria Different-Phenotype (%) [2]: 20% | Population Mitotic Cells (%) [2]: 81% | Population Normal (%) [2]: 94% | Population Pyknosed Nuclei (%) [2]: 19% | Population Tubulin-Different-Phenotype (%) [2]: 25% | Total Cell Count [2]: 1132 | Population Fragmented Nuclei (%) [3]: 28% and 23% | Population Hoechst High Intensity Objects (%) [3]: 18% and 14% | Population Membrane Permeable-Phenotype (%) [3]: 5% and 4% | Population Normal (%) [3]: 81% and 85% | Population Pyknosed Nuclei (%) [3]: 59% and 21% | Population Apoptotic (%) [4]: 27% and 9% | Population Fragmented Nuclei (%) [4]: 8% and 10% | Population Healthy Nuclei (%) [4]: 28% and 66% | Population Hoechst High Intensity Objects (%) [4]: 4% and 2% | Population Membrane Permeable-Phenotype (%) [4]: 0% and 3% | Population Mitochondria Different-Phenotype (%) [4]: 30% and 18% | Population Mitotic Cells (%) [4]: 72% and 90% | Population Normal (%) [4]: 95% and 97% | Population Pyknosed Nuclei (%) [4]: 63% and 22% | Population Tubulin-Different-Phenotype (%) [4]: 14% and 21% | Population Apoptotic (%) [5]: 19% | Population Fragmented Nuclei (%) [5]: 18% | Population Healthy Nuclei (%) [5]: 42% | Population Hoechst High Intensity Objects (%) [5]: 12% | Population Membrane Permeable-Phenotype (%) [5]: 9% | Population Mitochondria Different-Phenotype (%) [5]: 7% | Population Mitotic Cells (%) [5]: 80% | Population Normal (%) [5]: 87% | Population Pyknosed Nuclei (%) [5]: 38% | Population Tubulin-Different-Phenotype (%) [5]: 14% | Total Cell Count [5]: 632 | Population Apoptotic (%) [6]: 35% | Population Fragmented Nuclei (%) [6]: 8% | Population Healthy Nuclei (%) [6]: 39% | Population Hoechst High Intensity Objects (%) [6]: 6% | Population Membrane Permeable-Phenotype (%) [6]: 8% | Population Mitochondria Different-Phenotype (%) [6]: 33% | Population Mitotic Cells (%) [6]: 64% | Population Normal (%) [6]: 93% | Population Pyknosed Nuclei (%) [6]: 51% | Population Tubulin-Different-Phenotype (%) [6]: 62% | Total Cell Count [6]: 1019 | Population Apoptotic (%) [7]: 26% and 66% | Population Fragmented Nuclei (%) [7]: 22% and 33% | Population Hoechst High Intensity Objects (%) [7]: 13% and 14% | Population Membrane Permeable-Phenotype (%) [7]: 8% and 0% | Population Mitotic Cells (%) [7]: 73% and 33% | Population Normal (%) [7]: 86% and 85% | Population Pyknosed Nuclei (%) [7]: 36% and 58% | Population Tubulin-Different-Phenotype (%) [7]: 36% and 50% | Population Apoptotic (%) [8]: 52% and 23% | Population Fragmented Nuclei (%) [8]: 12% and 17% | Population Hoechst High Intensity Objects (%) [8]: 6% and 5% | Population Membrane Permeable-Phenotype (%) [8]: 10% | Population Mitochondria Different-Phenotype (%) [8]: 20% and 48% | Population Mitotic Cells (%) [8]: 47% and 76% | Population Normal (%) [8]: 93% and 95% | Population Pyknosed Nuclei (%) [8]: 80% and 47% | Population Tubulin-Different-Phenotype (%) [8]: 30% and 63% | Population Apoptotic (%) [9]: 75% | Population Fragmented Nuclei (%) [9]: 43% | Population Healthy Nuclei (%) [9]: 3% | Population Hoechst High Intensity Objects (%) [9]: 21% | Population Membrane Permeable-Phenotype (%) [9]: 0% | Population Mitochondria Different-Phenotype (%) [9]: 100% | Population Mitotic Cells (%) [9]: 25% | Population Normal (%) [9]: 78% | Population Pyknosed Nuclei (%) [9]: 53% | Population Tubulin-Different-Phenotype (%) [9]: 0% | Total Cell Count [9]: 191 | Population Fragmented Nuclei (%) [10]: 13% | Population Healthy Nuclei (%) [10]: 12% | Population Hoechst High Intensity Objects (%) [10]: 8% | Population Membrane Permeable-Phenotype (%) [10]: 5% | Population Mitochondria Different-Phenotype (%) [10]: 66% | Population Mitotic Cells (%) [10]: 24% | Population Normal (%) [10]: 91% | Population Pyknosed Nuclei (%) [10]: 74% | Population Tubulin-Different-Phenotype (%) [10]: 61% | Total Cell Count [10]: 161

Cn1c(-c2csc(C3CCN(CC4=NC5N=CC=CC5N4)CC3)n2)nc2ccccc21 (centres undefined) [BAY-070]
Population Apoptotic (%) [3]: 19% and 14% | Population Fragmented Nuclei (%) [3]: 25% and 9% | Population Healthy Nuclei (%) [3]: 48% and 56% | Population Hoechst High Intensity Objects (%) [3]: 16% and 14% | Population Membrane Permeable-Phenotype (%) [3]: 5% and 3% | Population Mitochondria Different-Phenotype (%) [3]: 5% and 8% | Population Mitotic Cells (%) [3]: 80% and 85% | Population Normal (%) [3]: 83% and 85% | Population Pyknosed Nuclei (%) [3]: 26% and 33% | Population Tubulin-Different-Phenotype (%) [3]: 7% and 10% | Total Cell Count [3]: 591 and 756 | Population Apoptotic (%) [4]: 15% and 10% | Population Fragmented Nuclei (%) [4]: 3% and 6% | Population Healthy Nuclei (%) [4]: 82% and 88% | Population Hoechst High Intensity Objects (%) [4]: 5% and 2% | Population Membrane Permeable-Phenotype (%) [4]: 1% | Population Mitochondria Different-Phenotype (%) [4]: 21% | Population Mitotic Cells (%) [4]: 84% and 89% | Population Normal (%) [4]: 94% and 97% | Population Tubulin-Different-Phenotype (%) [4]: 14% and 5% | Total Cell Count [4]: 1063 and 1470 | Population Apoptotic (%) [7]: 15% and 24% | Population Fragmented Nuclei (%) [7]: 10% and 21% | Population Healthy Nuclei (%) [7]: 63% and 62% | Population Hoechst High Intensity Objects (%) [7]: 9% and 10% | Population Membrane Permeable-Phenotype (%) [7]: 6% | Population Mitochondria Different-Phenotype (%) [7]: 7% and 4% | Population Mitotic Cells (%) [7]: 84% and 75% | Population Normal (%) [7]: 90% and 89% | Population Pyknosed Nuclei (%) [7]: 25% and 16% | Total Cell Count [7]: 694 and 578 | Population Apoptotic (%) [8]: 9% and 17% | Population Fragmented Nuclei (%) [8]: 14% and 5% | Population Healthy Nuclei (%) [8]: 83% and 87% | Population Hoechst High Intensity Objects (%) [8]: 2% and 5% | Population Membrane Permeable-Phenotype (%) [8]: 5% | Population Mitochondria Different-Phenotype (%) [8]: 1% and 11% | Population Mitotic Cells (%) [8]: 90% and 82% | Population Normal (%) [8]: 97% and 94% | Total Cell Count [8]: 2202 and 1248
